# ChEMBL document CHEMBL3593207, “Imidazole clubbed 1,3,4-oxadiazole derivatives as potential antifungal agents” (2015)
# Columns and labels:
# Format in all cases: functional
# Candida albicans [1] = experiment: Antifungal activity against clinical isolates of Candida albicans 2367 at 2 times MIC after 48 hrs by disc diffusion assay
# In short: (§1)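 Cells (10^3 cells ml−1) grown in YPD were mixed into molten agar (~40 °C) and poured into 100-mm plates. Filter discs (4 mm) were spotted with 10 µl of compound at 1/2 × MIC, MIC or 2 × MIC. Fluconazole and 1% DMSO were the controls. Plates were incubated at 37 °C for 48 h and inhibition zone diameters recorded in mm.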
# Candida albicans [2] = experiment: Inhibition of ergosterol biosynthesis in Candida albicans ATCC 10261 assessed as ergosterol content at 1/2 MIC after 16 hrs by spectrophotometer analysis; set-up: scale not given: the % may be the effect or the level left
# In short: (§2)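 Cells were pelleted and washed, and wet weight taken. Pellets were saponified in 25% alcoholic KOH at 85 °C for 1 h. Sterols were extracted into n-heptane/water. Ergosterol content is expressed relative to untreated control cells.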
# Candida albicans [3] = experiment: Antifungal activity against Candida albicans ATCC 10261 by broth microdilution assay
# In short: (§3)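 CLSI M27-A3 broth microdilution. Compounds diluted to 1 mg/ml in 1% DMSO. Fluconazole (1 mg/ml) served as positive control, 1% DMSO as vehicle control, with media and culture controls. Triplicate at each concentration, repeated thrice. Inocula came from YPDA stocks subcultured in broth for 48 h at 37 °C.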
# Candida tropicalis [4] = experiment: Antifungal activity against Candida tropicalis ATCC 750 at 2 times MIC after 48 hrs by disc diffusion assay; in short: as §1
# Candida albicans [5] = experiment: Inhibition of ergosterol biosynthesis in Candida albicans 2367 assessed as ergosterol content at MIC after 16 hrs by spectrophotometer analysis; set-up: scale not given: the % may be the effect or the level left; in short: as §2
# Candida tropicalis [6] = experiment: Inhibition of ergosterol biosynthesis in Candida tropicalis 2029 assessed as ergosterol content at 1/2 MIC after 16 hrs by spectrophotometer analysis; set-up: scale not given: the % may be the effect or the level left; in short: as §2
# Candida albicans [7] = experiment: Inhibition of ergosterol biosynthesis in Candida albicans 2323 assessed as ergosterol content at 1/2 MIC after 16 hrs by spectrophotometer analysis; set-up: scale not given: the % may be the effect or the level left; in short: as §2
# Candida albicans [8] = experiment: Antifungal activity against Candida albicans ATCC 10261 at 2 times MIC after 48 hrs by disc diffusion assay; in short: as §1
# Candida albicans [9] = experiment: Antifungal activity against Candida albicans ATCC 10261 at half MIC after 48 hrs by disc diffusion assay; in short: as §1
# Candida albicans [10] = experiment: Antifungal activity against clinical isolates of Candida albicans 2367 by broth microdilution assay; in short: as §3
# Candida tropicalis [11] = experiment: Inhibition of ergosterol biosynthesis in Candida tropicalis 2356 assessed as ergosterol content at 1/2 MIC after 16 hrs by spectrophotometer analysis; set-up: scale not given: the % may be the effect or the level left; in short: as §2
# Candida tropicalis [12] = experiment: Antifungal activity against clinical isolates of Candida tropicalis 2356 at MIC after 48 hrs by disc diffusion assay; in short: as §1
# Candida albicans [13] = experiment: Antifungal activity against clinical isolates of Candida albicans 2323 at 2 times MIC after 48 hrs by disc diffusion assay; in short: as §1
# Candida albicans [14] = experiment: Cytotoxicity against clinical isolates of Candida albicans 2323 at MIC after 24 hrs by WST1 assay
# In short: (§4)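 Candida cells were exposed to MIC and sub-MIC levels for 24 h in microplates, then to WST-1/CEC dye for 30 min at 37 °C. Plates were shaken 1 min and the reaction stopped with 1% SDS. Formazan was read at 450 nm. % cytotoxicity = 100 × (cell control − experimental)/cell control. Triplicates, mean ± SD.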
# Candida albicans [15] = experiment: Antifungal activity against clinical isolates of Candida albicans 2323 at MIC after 48 hrs by disc diffusion assay; in short: as §1
# Candida albicans [16] = experiment: Inhibition of ergosterol biosynthesis in Candida albicans ATCC 10261 assessed as ergosterol content at MIC after 16 hrs by spectrophotometer analysis; set-up: scale not given: the % may be the effect or the level left; in short: as §2
# Candida albicans [17] = experiment: Antifungal activity against clinical isolates of Candida albicans 2779 at 2 times MIC after 48 hrs by disc diffusion assay; in short: as §1
# Candida tropicalis [18] = experiment: Antifungal activity against clinical isolates of Candida tropicalis 2356 by broth microdilution assay; in short: as §3
# Candida albicans [19] = experiment: Inhibition of ergosterol biosynthesis in Candida albicans 2323 assessed as ergosterol content at MIC after 16 hrs by spectrophotometer analysis; set-up: scale not given: the % may be the effect or the level left; in short: as §2
# Candida albicans [20] = experiment: Antifungal activity against clinical isolates of Candida albicans 2323 at half MIC after 48 hrs by disc diffusion assay; in short: as §1
# Candida albicans [21] = experiment: Inhibition of ergosterol biosynthesis in Candida albicans 2779 assessed as ergosterol content at MIC after 16 hrs by spectrophotometer analysis; set-up: scale not given: the % may be the effect or the level left; in short: as §2
# Candida albicans [22] = experiment: Inhibition of ergosterol biosynthesis in Candida albicans 2779 assessed as ergosterol content at 1/2 MIC after 16 hrs by spectrophotometer analysis; set-up: scale not given: the % may be the effect or the level left; in short: as §2
# Candida tropicalis [23] = experiment: Inhibition of ergosterol biosynthesis in Candida tropicalis ATCC 750 assessed as ergosterol content at MIC after 16 hrs by spectrophotometer analysis; set-up: scale not given: the % may be the effect or the level left
# In short: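 Cells were harvested, washed, and wet pellet weight recorded. Pellets were saponified in 3 mL 25% alcoholic KOH at 85 °C for 1 h, then sterols extracted into n-heptane. Ergosterol is expressed relative to untreated control cells.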
# Candida tropicalis [24] = experiment: Antifungal activity against Candida tropicalis ATCC 750 by broth microdilution assay; in short: as §3
# Candida albicans [25] = experiment: Cytotoxicity against clinical isolates of Candida albicans 2779 at 1/4 MIC after 24 hrs by WST1 assay; in short: as §4
# Candida tropicalis [26] = experiment: Antifungal activity against clinical isolates of Candida tropicalis 2029 at 2 times MIC after 48 hrs by disc diffusion assay; in short: as §1
# Candida albicans [27] = experiment: Antifungal activity against clinical isolates of Candida albicans 2367 at MIC after 48 hrs by disc diffusion assay; in short: as §1
# Candida albicans [28] = experiment: Antifungal activity against Candida albicans ATCC 10261 at MIC after 48 hrs by disc diffusion assay; in short: as §1
# Candida tropicalis [29] = experiment: Antifungal activity against clinical isolates of Candida tropicalis 2029 at half MIC after 48 hrs by disc diffusion assay; in short: as §1
# Candida albicans [30] = experiment: Antifungal activity against clinical isolates of Candida albicans 2367 at half MIC after 48 hrs by disc diffusion assay; in short: as §1
# Candida albicans [31] = experiment: Antifungal activity against clinical isolates of Candida albicans 2779 at MIC after 48 hrs by disc diffusion assay; in short: as §1
# Candida albicans [32] = experiment: Antifungal activity against clinical isolates of Candida albicans 2779 at half MIC after 48 hrs by disc diffusion assay; in short: as §1
# Candida tropicalis [33] = experiment: Antifungal activity against clinical isolates of Candida tropicalis 2029 at MIC after 48 hrs by disc diffusion assay; in short: as §1
# Candida tropicalis [34] = experiment: Antifungal activity against clinical isolates of Candida tropicalis 2356 at half MIC after 48 hrs by disc diffusion assay; in short: as §1
# Candida tropicalis [35] = experiment: Antifungal activity against clinical isolates of Candida tropicalis 2029 by broth microdilution assay; in short: as §3
# Candida tropicalis [36] = experiment: Inhibition of ergosterol biosynthesis in Candida tropicalis ATCC 750 assessed as ergosterol content at 1/2 MIC after 16 hrs by spectrophotometer analysis; set-up: scale not given: the % may be the effect or the level left; in short: as §2
# Candida albicans [37] = experiment: Antifungal activity against clinical isolates of Candida albicans 2779 by broth microdilution assay; in short: as §3
# Candida tropicalis [38] = experiment: Antifungal activity against Candida tropicalis ATCC 750 at half MIC after 48 hrs by disc diffusion assay; in short: as §1
# Candida albicans [39] = experiment: Inhibition of ergosterol biosynthesis in Candida albicans 2367 assessed as ergosterol content at 1/2 MIC after 16 hrs by spectrophotometer analysis; set-up: scale not given: the % may be the effect or the level left; in short: as §2
# Candida tropicalis [40] = experiment: Inhibition of ergosterol biosynthesis in Candida tropicalis 2356 assessed as ergosterol content at MIC after 16 hrs by spectrophotometer analysis; set-up: scale not given: the % may be the effect or the level left; in short: as §2
# Candida albicans [41] = experiment: Antifungal activity against clinical isolates of Candida albicans 2323 by broth microdilution assay; in short: as §3
# Candida tropicalis [42] = experiment: Antifungal activity against clinical isolates of Candida tropicalis 2356 at 2 times MIC after 48 hrs by disc diffusion assay; in short: as §1
# Candida tropicalis [43] = experiment: Inhibition of ergosterol biosynthesis in Candida tropicalis 2029 assessed as ergosterol content at MIC after 16 hrs by spectrophotometer analysis; set-up: scale not given: the % may be the effect or the level left; in short: as §2
# Candida tropicalis [44] = experiment: Antifungal activity against Candida tropicalis ATCC 750 at MIC after 48 hrs by disc diffusion assay; in short: as §1
# Candida tropicalis [45] = experiment: Cytotoxicity against clinical isolates of Candida tropicalis 2029 at MIC after 24 hrs by WST1 assay; in short: as §4
smiles,measurement,setting,value
CCc1ccnc(-c2nccn2Cc2nnc(-c3ccccc3OC(C)=O)o2)c1,inhibition zone (IZ),Candida albicans [1],12 mm
same,Activity,Candida albicans [2],51%
same,MIC,Candida albicans [3],2 µg/mL
same,inhibition zone (IZ),Candida tropicalis [4],14 mm
same,Activity,Candida albicans [5],89%
same,Activity,Candida tropicalis [6],53%
same,Activity,Candida albicans [7],42%
same,inhibition zone (IZ),Candida albicans [8],16 mm
same,inhibition zone (IZ),Candida albicans [9],5 mm
same,MIC,Candida albicans [10],8 µg/mL
same,Activity,Candida tropicalis [11],48%
same,inhibition zone (IZ),Candida tropicalis [12],6 mm
same,inhibition zone (IZ),Candida albicans [13],11 mm
same,Activity,Candida albicans [14],60.62%
same,inhibition zone (IZ),Candida albicans [15],6 mm
same,Activity,Candida albicans [16],100%
same,inhibition zone (IZ),Candida albicans [17],13 mm
same,MIC,Candida tropicalis [18],32 µg/mL
same,Activity,Candida albicans [19],91%
same,inhibition zone (IZ),Candida albicans [20],2 mm
same,Activity,Candida albicans [21],93%
same,Activity,Candida albicans [22],52%
same,Activity,Candida tropicalis [23],100%
same,MIC,Candida tropicalis [24],4 µg/mL
same,Activity,Candida albicans [25],7.31%
same,inhibition zone (IZ),Candida tropicalis [26],10 mm
same,inhibition zone (IZ),Candida albicans [27],8 mm
same,inhibition zone (IZ),Candida albicans [28],11 mm
same,inhibition zone (IZ),Candida tropicalis [29],1 mm
same,inhibition zone (IZ),Candida albicans [30],3 mm
same,inhibition zone (IZ),Candida albicans [31],11 mm
same,inhibition zone (IZ),Candida albicans [32],3 mm
same,inhibition zone (IZ),Candida tropicalis [33],5 mm
same,inhibition zone (IZ),Candida tropicalis [34],2 mm
same,MIC,Candida tropicalis [35],16 µg/mL
same,Activity,Candida tropicalis [36],47%
same,MIC,Candida albicans [37],16 µg/mL
same,inhibition zone (IZ),Candida tropicalis [38],3 mm
same,Activity,Candida albicans [39],52%
same,Activity,Candida tropicalis [40],91%
same,MIC,Candida albicans [41],16 µg/mL
same,inhibition zone (IZ),Candida tropicalis [42],11 mm
same,Activity,Candida tropicalis [43],87%
same,inhibition zone (IZ),Candida tropicalis [44],9 mm
same,Activity,Candida tropicalis [45],60.62%
